Measurements from ChEMBL document CHEMBL1123730, “Synthesis and pharmacological evaluation of a new class of 2-(2-aminothiazol-4-yl)-2-hydrazonoacetamido cephalosporins” (J Med Chem, 1987).
In brackets after ≈: the same amount, converted by molar mass.

Tests used:
[1] = Distribution (50 mg/kg) was determined in kidney 120 min after intravenous administration; type: ADME, organism-based; conditions: in vivo, 2 h
Procedure, shortened: (§1)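 Wistar rats (200-250 g, groups of five) given 50 mg/kg in sterile water iv or im; killed at set times, lung, liver and kidney homogenized in 0.1 M pH 7.3 phosphate buffer (tissue:buffer 1:5). Drug assayed by agar diffusion on Nutrient Agar with E. coli ATCC 10536 (37 °C, 18 h); standards in phosphate buffer; detection limit 0.5 μg/mL; mean ± SEM.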

[2] = Distribution (50 mg/kg) was determined in kidney 60 min after intramuscular administration; type: ADME, organism-based; conditions: im, read-out: Tissue distribution; procedure, shortened: as §1
[3] = Distribution (50 mg/kg) was determined in liver 120 min after intramuscular administration; type: ADME, organism-based; conditions: im, read-out: Tissue distribution; procedure, shortened: as §1
[4] = Distribution (50 mg/kg) was determined in lung 15 min after intramuscular administration; type: ADME, organism-based; conditions: im, read-out: Tissue distribution; procedure, shortened: as §1
[5] = Distribution (50 mg/kg) was determined in lung 15 min after intravenous administration; type: ADME, organism-based; conditions: read-out: Tissue distribution; procedure, shortened: as §1
[6] = Distribution (50 mg/kg) was determined in lung 60 min after intramuscular administration; type: ADME, organism-based; conditions: im, read-out: Tissue distribution; procedure, shortened: as §1
[7] = Serum level was determined at 15 min after an intravenous administration of 50 mg/kg in rats; type: ADME, organism-based; set-up: dose 50 mg/kg, route intravenous; conditions: rat, read-out: Serum level
Procedure, shortened: (§2)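 Dose 50 mg/kg in sterile water, iv or im, to Wistar rats 200-250 g, five per time point; killed at set intervals, blood centrifuged for serum. Antibiotic measured by agar diffusion on Nutrient Agar with E. coli ATCC 10536 (37 °C, 18 h), standards diluted in serum; detection limit 1 μg/mL. Mean ± SEM of five rats.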

[8] = Serum level was determined at 30 min after an intravenous administration of 50 mg/kg in rats; type: ADME, organism-based; set-up: dose 50 mg/kg, route intravenous; conditions: rat, read-out: Serum level; procedure, shortened: as §2
[9] = Serum level was determined at 5 min after an intravenous administration of 50 mg/kg in rats; type: ADME, organism-based; set-up: dose 50 mg/kg, route intravenous; conditions: rat, read-out: Serum level; procedure, shortened: as §2
[10] = Serum level was determined at 60 min after intramuscular administration of 50 mg/kg in rats; type: ADME, organism-based; set-up: dose 50 mg/kg, route intramuscular; conditions: rat, im, read-out: Serum level; procedure, shortened: as §2
[11] = Serum level was determined at 120 min after intramuscular administration of 50 mg/kg in rats; type: ADME, organism-based; set-up: dose 50 mg/kg, route intramuscular; conditions: rat, im, read-out: Serum level; procedure, shortened: as §2
[12] = Half-life administered, intravenously; type: ADME, organism-based; conditions: in vivo, iv
Procedure, shortened: (§3)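 Wistar rats (200-250 g, groups of five) given 50 mg/kg in sterile water iv or im; killed at 5-360 min, serum separated. Levels by agar diffusion bioassay, E. coli ATCC 10536 test organism, 37 °C 18 h, standards in serum (detection limit 1 μg/mL); elimination half-life derived from serum time course.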

Alcaligenes = assay: Geometrical average of minimum bactericidal concentration was determined in isosensitest broth against Alcaligenes; type: functional
Escherichia coli [13] = assay: Geometrical average of minimum bactericidal concentration was determined in isosensitest broth against Escherichia coli; type: functional
Escherichia coli [14] = assay: Minimum inhibitory concentration against Escherichia coli ISM strain; type: functional
Enterobacter = assay: Geometrical average of minimum bactericidal concentration was determined in isosensitest broth against Enterobacter; type: functional
Klebsiella = assay: Geometrical average of minimum inhibitory concentration was determined in isosensitest broth against Klebsiella; type: functional
Sarcina = assay: Geometrical average of minimum bactericidal concentration was determined in isosensitest broth against Sarcina; type: functional
Salmonella typhimurium = assay: In vivo protective dose was determined in infected swiss mice (120/strain) infected ip with Salmonella Typhimurium T.O. with an inoculum size-0.5 mL of 10 E6 CFU/mL of suspension. Activity in range of 5.47-15.81; type: functional, Salmonella enterica subsp. enterica serovar Typhimurium; conditions: Salmonella enterica
Streptococcus = assay: Geometrical average of minimum inhibitory concentration was determined in isosensitest broth against Streptococcus; type: functional
Serratia [15] = assay: Geometrical average of minimum inhibitory concentration was determined in isosensitest broth against Serratia; type: functional
Staphylococcus = assay: Geometrical average of minimum bactericidal concentration was determined in isosensitest broth against Staphylococcus (10); type: functional
Serratia [16] = assay: Geometrical average of minimum bactericidal concentration was determined in isosensitest broth against Serratia; type: functional
[17] = Half-life administered, intramuscularly; type: ADME; conditions: im; procedure, shortened: as §3
Klebsiella pneumoniae = assay: In vivo protective dose was determined in infected swiss mice (120/strain) infected ip with Klebsiella pneumoniae 102 with an inoculum size-0.5 mL of 10 E5 CFU/mL of suspension. Activity in range of 10.47-22.94

SMILES: Cn1nnnc1SCC1=C(C(=O)O)N2C(=O)[C@@H](NC(=O)/C(=N/N)c3csc(N)n3)[C@H]2SC1
- Tissue distribution [1]: Undetectable
- concentration at 1 h [2]: 22900 ng/g
- concentration at 2 h [3]: 5270 ng/g
- concentration at 0.25 h [4]: 10700 ng/g
- concentration at 0.25 h [5]: 17500 ng/g
- concentration at 1 h [6]: 7660 ng/g
- concentration at 0.25 h [7]: 137 µg/mL
- concentration at 0.5 h [8]: 87.2 µg/mL
- concentration at 5 min [9]: 231 µg/mL
- concentration at 1 h [10]: 64.4 µg/mL
- concentration at 2 h [11]: 32.9 µg/mL
- half-life [12]: 45 min
- MBC (Alcaligenes): 12.5 µg/mL (≈ 25.2 µM)
- MBC (Escherichia coli [13]): 1.01 µg/mL (≈ 2.03 µM)
- MIC (Escherichia coli [14]): 1.1 µg/mL (≈ 2.22 µM)
- MBC (Enterobacter): 3.12 µg/mL (≈ 6.28 µM)
- MIC (Klebsiella): 1.17 µg/mL (≈ 2.36 µM)
- MBC (Sarcina): 2.21 µg/mL (≈ 4.45 µM)
- ED50 (Salmonella typhimurium): 9.3 mg/kg
- MIC (Streptococcus): 25 µg/mL (≈ 50.3 µM)
- MIC (Serratia [15]): 1.75 µg/mL (≈ 3.52 µM)
- MBC (Staphylococcus): 11.3 µg/mL (≈ 22.7 µM)
- MBC (Serratia [16]): 3.12 µg/mL (≈ 6.28 µM)
- half-life [17]: 69 min
- ED50 (Klebsiella pneumoniae): 15.5 mg/kg
